{
  "source": "ChEMBL document CHEMBL3046406",
  "about": "“Herbicidal potential of ophiobolins produced by Drechslera gigantea” (2006)",
  "note": "The source made the active and inactive calls. No cut-off for these calls is given here.",
  "data": [
    {"test_system": "Digitaria sanguinalis", "assay": "Herbicidal activity against Digitaria sanguinalis (hairy crabgrass) assessed as diameter of leaf necrosis at 50 ug/ml measured after 2 days post compound treatment by leaf puncture assay", "assay_type": "functional", "method_in_brief": "(§1)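 Detached leaf segments (about 5 cm) from young greenhouse-grown plants, each with a superficial puncture lesion (0.5 mm) made by glass capillary. Compound dissolved in DMSO, diluted with distilled water (final DMSO 2%), 8 µL droplet applied. Segments held on moist filter paper at 25 °C under continuous fluorescent light (10000 lux). DMSO droplets as control. Necrosis scored visually on a 0–3 scale at day 2.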", "units": {"Activity": "mm"}, "values": [
      {"smiles": "CC(C)=C[C@H]1C[C@H](C)[C@]2(CC[C@]3(C)C[C@H]4[C@@H](C(=O)C[C@@]4(C)O)/C(C=O)=C\\C[C@H]32)O1", "note": "[6-EPI-OHPIOBOLIN A]", "Activity": 2}
    ]},
    {"test_system": "Avena sterilis subsp. ludoviciana", "assay": "Herbicidal activity against Avena sterilis subsp. ludoviciana assessed as diameter of leaf necrosis at 100 ug/ml measured after 2 days post compound treatment by leaf puncture assay", "assay_type": "functional", "method_in_brief": "as §1", "units": {"Activity": "mm"}, "values": [
      {"smiles": "CC(C)=C[C@H]1C[C@H](C)[C@]2(CC[C@]3(C)C[C@H]4[C@@H](C(=O)C[C@@]4(C)O)/C(C=O)=C\\C[C@H]32)O1", "note": "[6-EPI-OHPIOBOLIN A]", "Activity": 2}
    ]},
    {"test_system": "Diplotaxis erucoides", "assay": "Herbicidal activity against Diplotaxis erucoides assessed as diameter of leaf necrosis at 250 ug/ml measured after 2 days post compound treatment by leaf puncture assay", "assay_type": "functional", "method_in_brief": "as §1", "units": {"Activity": "mm"}, "values": [
      {"smiles": "CC(C)=C[C@H]1C[C@H](C)[C@]2(CC[C@]3(C)C[C@H]4[C@@H](C(=O)C[C@@]4(C)O)/C(C=O)=C\\C[C@H]32)O1", "note": "[6-EPI-OHPIOBOLIN A]", "Activity": 2}
    ]},
    {"test_system": "Oloptum miliaceum", "assay": "Herbicidal activity against Piptatherum miliaceum assessed as diameter of leaf necrosis at 50 ug/ml measured after 2 days post compound treatment by leaf puncture assay", "assay_type": "functional", "method_in_brief": "as §1", "units": {"Activity": "mm"}, "values": [
      {"smiles": "CC(C)=C[C@H]1C[C@H](C)[C@]2(CC[C@]3(C)C[C@H]4[C@@H](C(=O)C[C@@]4(C)O)/C(C=O)=C\\C[C@H]32)O1", "note": "[6-EPI-OHPIOBOLIN A]", "Activity": 1}
    ]},
    {"test_system": "Setaria viridis", "assay": "Herbicidal activity against Setaria viridis assessed as diameter of leaf necrosis at 250 ug/ml measured after 2 days post compound treatment by leaf puncture assay", "assay_type": "functional", "method_in_brief": "as §1", "units": {"Activity": "mm"}, "values": [
      {"smiles": "CC(C)=C[C@H]1C[C@H](C)[C@]2(CC[C@]3(C)C[C@H]4[C@@H](C(=O)C[C@@]4(C)O)/C(C=O)=C\\C[C@H]32)O1", "note": "[6-EPI-OHPIOBOLIN A]", "Activity": ">3"}
    ]},
    {"test_system": "Avena sterilis subsp. ludoviciana", "assay": "Herbicidal activity against Avena sterilis subsp. ludoviciana assessed as diameter of leaf necrosis at 50 ug/ml measured after 2 days post compound treatment by leaf puncture assay", "assay_type": "functional", "method_in_brief": "as §1", "units": {"Activity": "mm"}, "values": [
      {"smiles": "CC(C)=C[C@H]1C[C@H](C)[C@]2(CC[C@]3(C)C[C@H]4[C@@H](C(=O)C[C@@]4(C)O)/C(C=O)=C\\C[C@H]32)O1", "note": "[6-EPI-OHPIOBOLIN A]", "Activity": 2}
    ]},
    {"test_system": "Bromus sterilis", "assay": "Herbicidal activity against Bromus sterilis assessed as diameter of leaf necrosis at 100 ug/ml measured after 2 days post compound treatment by leaf puncture assay", "assay_type": "functional", "method_in_brief": "as §1", "units": {"Activity": "mm"}, "values": [
      {"smiles": "CC(C)=C[C@H]1C[C@H](C)[C@]2(CC[C@]3(C)C[C@H]4[C@@H](C(=O)C[C@@]4(C)O)/C(C=O)=C\\C[C@H]32)O1", "note": "[6-EPI-OHPIOBOLIN A]", "Activity": 1}
    ]},
    {"test_system": "Cynodon dactylon", "assay": "Herbicidal activity against Cynodon dactylon assessed as diameter of leaf necrosis at 50 ug/ml measured after 2 days post compound treatment by leaf puncture assay", "assay_type": "functional", "method_in_brief": "as §1", "values": [
      {"smiles": "CC(C)=C[C@H]1C[C@H](C)[C@]2(CC[C@]3(C)C[C@H]4[C@@H](C(=O)C[C@@]4(C)O)/C(C=O)=C\\C[C@H]32)O1", "note": "[6-EPI-OHPIOBOLIN A]", "Activity": "inactive"}
    ]},
    {"test_system": "Avena sterilis subsp. ludoviciana", "assay": "Herbicidal activity against Avena sterilis subsp. ludoviciana assessed as diameter of leaf necrosis at 250 ug/ml measured after 2 days post compound treatment by leaf puncture assay", "assay_type": "functional", "method_in_brief": "as §1", "units": {"Activity": "mm"}, "values": [
      {"smiles": "CC(C)=C[C@H]1C[C@H](C)[C@]2(CC[C@]3(C)C[C@H]4[C@@H](C(=O)C[C@@]4(C)O)/C(C=O)=C\\C[C@H]32)O1", "note": "[6-EPI-OHPIOBOLIN A]", "Activity": 2}
    ]},
    {"test_system": "Sonchus oleraceus", "assay": "Herbicidal activity against Sonchus oleraceus assessed as diameter of leaf necrosis at 50 ug/ml measured after 2 days post-compound treatment by leaf puncture assay", "assay_type": "functional", "method_in_brief": "as §1", "units": {"Activity": "mm"}, "values": [
      {"smiles": "CC(C)=C[C@H]1C[C@H](C)[C@]2(CC[C@]3(C)C[C@H]4[C@@H](C(=O)C[C@@]4(C)O)/C(C=O)=C\\C[C@H]32)O1", "note": "[6-EPI-OHPIOBOLIN A]", "Activity": ">3"}
    ]},
    {"test_system": "Convolvulus arvensis", "assay": "Herbicidal activity against Convolvulus arvensis assessed as diameter of leaf necrosis at 250 ug/ml measured after 2 days post compound treatment by leaf puncture assay", "assay_type": "functional", "method_in_brief": "as §1", "units": {"Activity": "mm"}, "values": [
      {"smiles": "CC(C)=C[C@H]1C[C@H](C)[C@]2(CC[C@]3(C)C[C@H]4[C@@H](C(=O)C[C@@]4(C)O)/C(C=O)=C\\C[C@H]32)O1", "note": "[6-EPI-OHPIOBOLIN A]", "Activity": 2}
    ]},
    {"test_system": "Setaria viridis", "assay": "Herbicidal activity against Setaria viridis assessed as diameter of leaf necrosis at 50 ug/ml measured after 2 days post compound treatment by leaf puncture assay", "assay_type": "functional", "method_in_brief": "as §1", "units": {"Activity": "mm"}, "values": [
      {"smiles": "CC(C)=C[C@H]1C[C@H](C)[C@]2(CC[C@]3(C)C[C@H]4[C@@H](C(=O)C[C@@]4(C)O)/C(C=O)=C\\C[C@H]32)O1", "note": "[6-EPI-OHPIOBOLIN A]", "Activity": ">3"}
    ]},
    {"test_system": "Phalaris canariensis", "assay": "Herbicidal activity against Phalaris canariensis assessed as diameter of leaf necrosis at 100 ug/ml measured after 2 days post compound treatment by leaf puncture assay", "assay_type": "functional", "method_in_brief": "as §1", "units": {"Activity": "mm"}, "values": [
      {"smiles": "CC(C)=C[C@H]1C[C@H](C)[C@]2(CC[C@]3(C)C[C@H]4[C@@H](C(=O)C[C@@]4(C)O)/C(C=O)=C\\C[C@H]32)O1", "note": "[6-EPI-OHPIOBOLIN A]", "Activity": 2}
    ]},
    {"test_system": "Bromus sterilis", "assay": "Herbicidal activity against Bromus sterilis assessed as diameter of leaf necrosis at 50 ug/ml measured after 2 days post compound treatment by leaf puncture assay", "assay_type": "functional", "method_in_brief": "as §1", "units": {"Activity": "mm"}, "values": [
      {"smiles": "CC(C)=C[C@H]1C[C@H](C)[C@]2(CC[C@]3(C)C[C@H]4[C@@H](C(=O)C[C@@]4(C)O)/C(C=O)=C\\C[C@H]32)O1", "note": "[6-EPI-OHPIOBOLIN A]", "Activity": 1}
    ]},
    {"test_system": "Echinochloa crus-galli", "assay": "Herbicidal activity against Echinochloa crus-galli (barnyard grass) assessed as diameter of leaf necrosis at 100 ug/ml measured after 2 days post compound treatment by leaf puncture assay", "assay_type": "functional", "method_in_brief": "as §1", "units": {"Activity": "mm"}, "values": [
      {"smiles": "CC(C)=C[C@H]1C[C@H](C)[C@]2(CC[C@]3(C)C[C@H]4[C@@H](C(=O)C[C@@]4(C)O)/C(C=O)=C\\C[C@H]32)O1", "note": "[6-EPI-OHPIOBOLIN A]", "Activity": 2}
    ]},
    {"test_system": "Oloptum miliaceum", "assay": "Herbicidal activity against Piptatherum miliaceum assessed as diameter of leaf necrosis at 100 ug/ml measured after 2 days post compound treatment by leaf puncture assay", "assay_type": "functional", "method_in_brief": "as §1", "units": {"Activity": "mm"}, "values": [
      {"smiles": "CC(C)=C[C@H]1C[C@H](C)[C@]2(CC[C@]3(C)C[C@H]4[C@@H](C(=O)C[C@@]4(C)O)/C(C=O)=C\\C[C@H]32)O1", "note": "[6-EPI-OHPIOBOLIN A]", "Activity": 1}
    ]},
    {"test_system": "Digitaria sanguinalis", "assay": "Herbicidal activity against Digitaria sanguinalis (hairy crabgrass) assessed as diameter of leaf necrosis at 250 ug/ml measured after 2 days post compound treatment by leaf puncture assay", "assay_type": "functional", "method_in_brief": "as §1", "units": {"Activity": "mm"}, "values": [
      {"smiles": "CC(C)=C[C@H]1C[C@H](C)[C@]2(CC[C@]3(C)C[C@H]4[C@@H](C(=O)C[C@@]4(C)O)/C(C=O)=C\\C[C@H]32)O1", "note": "[6-EPI-OHPIOBOLIN A]", "Activity": ">3"}
    ]},
    {"test_system": "Chenopodium album", "assay": "Herbicidal activity against Chenopodium album assessed as diameter of leaf necrosis at 50 ug/ml measured after 2 days post compound treatment by leaf puncture assay", "assay_type": "functional", "method_in_brief": "as §1", "units": {"Activity": "mm"}, "values": [
      {"smiles": "CC(C)=C[C@H]1C[C@H](C)[C@]2(CC[C@]3(C)C[C@H]4[C@@H](C(=O)C[C@@]4(C)O)/C(C=O)=C\\C[C@H]32)O1", "note": "[6-EPI-OHPIOBOLIN A]", "Activity": 2}
    ]},
    {"test_system": "Diplotaxis erucoides", "assay": "Herbicidal activity against Diplotaxis erucoides assessed as diameter of leaf necrosis at 100 ug/ml measured after 2 days post compound treatment by leaf puncture assay", "assay_type": "functional", "method_in_brief": "as §1", "units": {"Activity": "mm"}, "values": [
      {"smiles": "CC(C)=C[C@H]1C[C@H](C)[C@]2(CC[C@]3(C)C[C@H]4[C@@H](C(=O)C[C@@]4(C)O)/C(C=O)=C\\C[C@H]32)O1", "note": "[6-EPI-OHPIOBOLIN A]", "Activity": 2}
    ]},
    {"test_system": "Amaranthus retroflexus", "assay": "Herbicidal activity against Amaranthus retroflexus assessed as diameter of leaf necrosis at 50 ug/ml measured after 2 days post compound treatment by leaf puncture assay", "assay_type": "functional", "method_in_brief": "as §1", "units": {"Activity": "mm"}, "values": [
      {"smiles": "CC(C)=C[C@H]1C[C@H](C)[C@]2(CC[C@]3(C)C[C@H]4[C@@H](C(=O)C[C@@]4(C)O)/C(C=O)=C\\C[C@H]32)O1", "note": "[6-EPI-OHPIOBOLIN A]", "Activity": 1}
    ]}
  ]
}
